Format in all cases: cell-based
Test [1] deals with T1, Androgen receptor (Homo sapiens) (UniProt P10275).
T1 sequence (whole entry): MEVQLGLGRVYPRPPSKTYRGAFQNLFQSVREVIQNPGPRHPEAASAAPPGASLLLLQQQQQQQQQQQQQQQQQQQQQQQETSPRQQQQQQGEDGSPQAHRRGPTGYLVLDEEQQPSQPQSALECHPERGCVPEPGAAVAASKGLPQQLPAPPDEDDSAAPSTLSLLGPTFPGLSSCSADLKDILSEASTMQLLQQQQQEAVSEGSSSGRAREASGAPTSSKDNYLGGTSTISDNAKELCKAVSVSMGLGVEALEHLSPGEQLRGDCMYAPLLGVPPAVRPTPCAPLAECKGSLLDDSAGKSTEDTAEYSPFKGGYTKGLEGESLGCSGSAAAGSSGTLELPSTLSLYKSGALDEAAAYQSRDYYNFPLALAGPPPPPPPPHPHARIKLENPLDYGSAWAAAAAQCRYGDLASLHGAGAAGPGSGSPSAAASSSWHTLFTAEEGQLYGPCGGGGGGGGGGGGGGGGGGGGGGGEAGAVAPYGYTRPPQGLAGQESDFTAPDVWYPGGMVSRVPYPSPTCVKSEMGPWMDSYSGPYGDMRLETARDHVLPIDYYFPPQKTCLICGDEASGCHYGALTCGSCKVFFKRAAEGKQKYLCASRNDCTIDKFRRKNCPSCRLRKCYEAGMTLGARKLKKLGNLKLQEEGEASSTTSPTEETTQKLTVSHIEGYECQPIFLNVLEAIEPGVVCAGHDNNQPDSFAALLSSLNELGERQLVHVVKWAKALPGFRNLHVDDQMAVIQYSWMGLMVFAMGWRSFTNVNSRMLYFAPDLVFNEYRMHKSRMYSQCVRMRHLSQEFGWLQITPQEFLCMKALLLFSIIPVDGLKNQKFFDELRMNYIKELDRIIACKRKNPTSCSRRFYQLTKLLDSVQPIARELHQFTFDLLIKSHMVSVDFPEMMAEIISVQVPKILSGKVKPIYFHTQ
The test is described as follows: Induction of androgen receptor degradation in human VCaP cells at 0.1 uM after 24 hrs by Western blotting analysis relative to control. In short, it runs like this:
(§1)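 VCaP cells treated for 24 h at 10, 100 or 1000 nM. AR protein measured by Western blotting.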
On the technique in general: Immunoblotting shows a protein as a band on a membrane.

Test [2] addresses T1, Androgen receptor (Homo sapiens). The test is described as follows: Induction of androgen receptor degradation in human VCaP cells at 1 uM after 24 hrs by Western blotting analysis relative to control. In short, it runs like this: as §1
For test [3] the target is unchanged. The experiment in a line: Induction of androgen receptor degradation in human VCaP cells at 0.01 uM after 24 hrs by Western blotting analysis relative to control. The method, boiled down:
as §1

SMILES strings stand for the structures.

As for `N#Cc1ccc(N2CCC3(CCN(C(=O)c4ccc(C(=O)N5CCN(CC6CCN(c7ccc8c(c7)C(=O)N(C7CCC(=O)NC7=O)C8=O)CC6)CC5)cc4)CC3)C2)cc1Cl` (stereo not drawn), the Activity in test [1] is less than 5%; in test [2] it was 33%; in test [3] it was less than 5%.

Consider `N#Cc1ccc(N2CCC3(CCN(c4ccc(C(=O)N5CCC(N6CCN(c7ccc8c(c7)C(=O)N(C7CCC(=O)NC7=O)C8=O)CC6)CC5)cc4)CC3)C2)cc1Cl` (stereo not drawn), for which the Activity in test [1] is 20%; in test [2] it was greater than 95%; in test [3], 37%.

On to `N#Cc1ccc(N2CCC3(CCN(c4ccc(C(=O)N5CCN(CC6CCN(c7ccc8c(c7)C(=O)N(C7CCC(=O)NC7=O)C8=O)CC6)CC5)cc4)CC3)C2)cc1Cl` (stereo not drawn), for which the Activity in test [1] is 80%; in test [2] it was greater than 95%; in test [3] it was 24%.

As to `C[C@H]1CC2(CCN(c3ccc(C(=O)N4CC5(C4)CN(c4ccc6c(c4)C(=O)N(C4CCC(=O)NC4=O)C6=O)C5)cc3)CC2)CN1c1ccc(C#N)c(Cl)c1` (stereo partly drawn), the results for the Activity in test [1], in test [2] and in test [3] were greater than 95%, greater than 95% and 79%, respectively.

As to `C[C@H]1CC2(CCN(c3ccc(C(=O)N4CC(N5CCN(c6ccc7c(c6)C(=O)N(C6CCC(=O)NC6=O)C7=O)CC5)C4)cc3)CC2)CN1c1ccc(C#N)c(Cl)c1` (stereo partly drawn), the Activity in test [1] was greater than 95%; in test [2] it was greater than 95%; in test [3], greater than 90%.

Regarding `C[C@@H]1N(c2ccc(C#N)c(Cl)c2)CCC12CCN(c1ccc(C(=O)N3CCN(C4CN(c5ccc6c(c5)C(=O)N(C5CCC(=O)NC5=O)C6=O)C4)CC3)cc1)CC2` (stereo partly drawn), the results for the Activity in test [1], in test [2] and in test [3] were greater than 95%, greater than 95% and 84%, respectively.

Regarding `N#Cc1ccc(N2CCC3(CCN(c4ccc(C(=O)N5CC6(C5)CN(C5CCN(c7ccc8c(c7)C(=O)N(C7CCC(=O)NC7=O)C8=O)CC5)C6)cc4)CC3)C2)cc1Cl` (stereo not drawn), the Activity in test [1] was 46%; in test [2], 73%; in test [3], less than 5%.

Regarding `N#Cc1ccc(N2CCC3(CCN(c4ccc(C(=O)N5CC6CC(C5)CN(C5CCN(c7ccc8c(c7)C(=O)N(C7CCC(=O)NC7=O)C8=O)CC5)C6)cc4)CC3)C2)cc1Cl` (stereo not drawn), the results for the Activity in test [1], in test [2] and in test [3] were 80%, 90% and 23%, respectively.

For the molecule `N#Cc1ccc(N2CCC3(CCN(c4ccc(C(=O)N5CCCN(C6CCN(c7ccc8c(c7)C(=O)N(C7CCC(=O)NC7=O)C8=O)CC6)CCC5)cc4)CC3)C2)cc1Cl` (stereo not drawn), the Activity in test [1] was 54%; in test [2], 54%; in test [3], less than 5%.

For the molecule `C[C@H]1N(c2ccc(C#N)c(Cl)c2)CCC12CCN(c1ccc(C(=O)N3CCN(C4CN(c5ccc6c(c5)C(=O)N(C5CCC(=O)NC5=O)C6=O)C4)CC3)cc1)CC2` (stereo partly drawn), the Activity in test [1] was determined as 68%; in test [2] it was 91%; in test [3], 46%.

Turning to `N#Cc1ccc(N2CCC3(CCN(c4ccc(C(=O)N5CCC6(C5)CN(C5CCN(c7ccc8c(c7)C(=O)N(C7CCC(=O)NC7=O)C8=O)CC5)C6)cc4)CC3)C2)cc1Cl` (stereo not drawn), the Activity in test [1] was 60%; in test [2] it was 82%; in test [3] it was 20%.

Take `C[C@H]1CC2(CCN(c3ccc(C(=O)N4CCC(C5CN(c6ccc7c(c6)C(=O)N(C6CCC(=O)NC6=O)C7=O)C5)CC4)cc3)CC2)CN1c1ccc(C#N)c(Cl)c1` (stereo partly drawn): the Activity in test [1] was 64%; in test [2], 92%; in test [3] it was 12%.

With `C[C@H]1CC2(CCN(c3ccc(C(=O)N4CCC(CN5CCN(c6ccc7c(c6)C(=O)N(C6CCC(=O)NC6=O)C7=O)CC5)CC4)cc3)CC2)CN1c1ccc(C#N)c(Cl)c1` (stereo partly drawn), the values for the Activity in test [1], in test [2] and in test [3] were greater than 95%, greater than 95% and 81%, respectively.

For the molecule `N#Cc1ccc(N2CCC3(CCN(c4ccc(C(=O)N5CCN(C6CN(c7ccc8c(c7)C(=O)N(C7CCC(=O)NC7=O)C8=O)C6)CC5)cc4)CC3)C2)cc1Cl` (stereo not drawn), the Activity in test [1] is greater than 95%; in test [2] it was greater than 95%; in test [3] it was 78%.

Consider `N#Cc1ccc(N2CCC3(CCN(c4ccc(C(=O)N5CCN(CC6CN(c7ccc8c(c7)C(=O)N(C7CCC(=O)NC7=O)C8=O)C6)CC5)cc4)CC3)C2)cc1Cl` (stereo not drawn), for which the Activity in test [1] turned out to be 81%; in test [2] it was 85%; in test [3], 30%.

Take `N#Cc1ccc(N2CCC3(CCN(c4ccc(C(=O)N5CCCN(C6CCN(c7ccc8c(c7)C(=O)N(C7CCC(=O)NC7=O)C8=O)CC6)CC5)cc4)CC3)C2)cc1Cl` (stereo not drawn): the results for the Activity in test [1], in test [2] and in test [3] were 80%, 92% and 45%, respectively.

For `C[C@H]1CC2(CCN(c3ccc(C(=O)N4CCN(C5(C#N)CN(c6ccc7c(c6)C(=O)N(C6CCC(=O)NC6=O)C7=O)C5)CC4)cc3)CC2)CN1c1ccc(C#N)c(Cl)c1` (stereo partly drawn), the Activity in test [1] worked out at 93%; in test [2], 88%; in test [3], 81%.

As for `N#Cc1ccc(N2CCC3(CCN(c4ccc(C(=O)N5CC6(C5)CN(C5CN(c7ccc8c(c7)C(=O)N(C7CCC(=O)NC7=O)C8=O)C5)C6)cc4)CC3)C2)cc1Cl` (stereo not drawn), the Activity in test [1] is 62%; in test [2], 81%; in test [3], 22%.

As to `N#Cc1ccc(N2CCC3(CCN(C(=O)c4ccc(N5CCN(C6CCN(c7ccc8c(c7)C(=O)N(C7CCC(=O)NC7=O)C8=O)CC6)CC5)cc4)CC3)C2)cc1Cl` (stereo not drawn), the Activity in test [1] was 43%; in test [2], 56%; in test [3], less than 5%.

Take `C[C@H]1CC2(CCN(c3ccc(C(=O)N4C[C@@H]5C[C@H]4CN5C4CN(c5ccc6c(c5)C(=O)N(C5CCC(=O)NC5=O)C6=O)C4)cc3)CC2)CN1c1ccc(C#N)c(Cl)c1` (stereo partly drawn): the Activity is greater than 95% in test [1], greater than 95% in test [2] and greater than 90% in test [3].

Take `C[C@H]1CC2(CCN(c3ccc(C(=O)N4CCN(CC5CCN(c6ccc7c(c6)C(=O)N(C6CCC(=O)NC6=O)C7=O)CC5)CC4)cc3)CC2)CN1c1ccc(C#N)c(Cl)c1` (stereo partly drawn): the figures for the Activity in test [1], in test [2] and in test [3] were greater than 95%, greater than 95% and greater than 90%, respectively.

With `C[C@H]1CC2(CCN(c3ccc(C(=O)N4CCN(C5CN(c6ccc7c(c6)C(=O)N(C6CCC(=O)NC6=O)C7=O)C5)CC4)cc3)CC2)CN1c1ccc(C#N)c(C(F)F)c1` (stereo partly drawn), the Activity in test [1] was greater than 95%; in test [2] it was greater than 95%; in test [3], greater than 90%.

Take `C[C@H]1CC2(CCN(c3ccc(C(=O)N4CCC(N5CCN(c6ccc7c(c6)C(=O)N(C6CCC(=O)NC6=O)C7=O)CC5)CC4)cc3)CC2)CN1c1ccc(C#N)c(Cl)c1` (stereo partly drawn): the Activity was greater than 95% in test [1], greater than 95% in test [2] and 78% in test [3].

`N#Cc1ccc(N2CCC3(CCN(c4ccc(C(=O)N5CCCN(C6CN(c7ccc8c(c7)C(=O)N(C7CCC(=O)NC7=O)C8=O)C6)CC5)cc4)CC3)C2)cc1Cl` (stereo not drawn): the Activity in test [1] turned out to be 70%; in test [2], 87%; in test [3] it was 39%.

For `C[C@H]1CC2(CCN(c3ccc(C(=O)N4CCN(CC5CN(c6ccc7c(c6)C(=O)N(C6CCC(=O)NC6=O)C7=O)C5)CC4)cc3)CC2)CN1c1ccc(C#N)c(Cl)c1` (stereo partly drawn), the Activity in test [1] is greater than 95%; in test [2] it was greater than 95%; in test [3] it was greater than 90%.

`C[C@H]1CC2(CCN(c3ccc(C(=O)N4C[C@H]5C[C@@H]4CN5C4CN(c5ccc6c(c5)C(=O)N(C5CCC(=O)NC5=O)C6=O)C4)cc3)CC2)CN1c1ccc(C#N)c(Cl)c1` (stereo partly drawn): the Activity amounted to 93% in test [1], 95% in test [2] and 54% in test [3].

For the origin of these results see ChEMBL document CHEMBL5331127, “Discovery of ARD-2051 as a Potent and Orally Efficacious Proteolysis Targeting Chimera (PROTAC) Degrader of Androgen Receptor for the Treatment of Advanced Prostate Cancer” (J Med Chem, 2023).
